Screening results deposited in PubChem BioAssay by several laboratories.
Shown are actives, neighbours in structure and some others; about 6.8% of the full set was active somewhere.
PHOSPHO1 block – blocks human PHOSPHO1 phosphatase activity; Q8TCT1; recombinant PHOSPHO1, absorbance phosphatase assay; inhibition, % at 13.3 µM; 1.1% of 290,000 active; AID 1565; in the data active = inhibition above about 60%
Target sequence (Q8TCT1 whole entry, looked up): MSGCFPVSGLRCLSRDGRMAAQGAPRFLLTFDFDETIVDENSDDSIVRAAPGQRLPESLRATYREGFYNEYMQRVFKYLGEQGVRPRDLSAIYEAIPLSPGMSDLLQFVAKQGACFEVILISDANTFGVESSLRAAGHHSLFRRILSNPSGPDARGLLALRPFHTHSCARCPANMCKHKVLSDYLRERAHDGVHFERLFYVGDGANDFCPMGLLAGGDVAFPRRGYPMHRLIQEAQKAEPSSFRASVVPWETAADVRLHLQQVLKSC
HSF-1 act – increases HSF-1 driven luciferase reporter signal; 1.7% of 300,000 active; activation, % at 9 µM; NIH3T3-HGL HSF-1 luciferase reporter, MG132, 8 h; 100% = twice DMSO control signal;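 active = mean replicate activation of at least 50% with a set share of replicates each reaching 50%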;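 note: 0% = median of the neutral control wells and 100% = twice that signal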
HCV core dimer – HCV core protein dimerization inhibition | TR-FRET GST/Flag-core106 dimerization, 1536-well | inhibition, % at 5 µM | 0.33% of 300,000 active | AID 1899;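 active = inhibition above the mean of all tested compounds plus 3 SD, set per screening campaign, cut at about 45% in these data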
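System: GST/Flag-tagged HCV core106 proteins. Incubation: compound-protein-antibody incubation 4 h at 22.5 °C. Technique: HTRF with 340 nm excitation, 617/671 nm emission. Medium: KF-containing HEPES buffer, pH 7.45, DTT, CHAPS, BSA. Read-out: inhibition (%) from 671 over 617 nm ratio. Also added: Eu(K)-anti-GST 90 ng/mL plus XL665-anti-Flag 1 µg/mL.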
ALR H2O2 inh – human ALR oxidase inhibition via reduced H2O2. purified ALR, DTT oxidation, H2O2 HRP-luminol luminescence. P55789. inhibition, % (test concentration not listed). 3.8% of 290,000 active;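 active = mean replicate inhibition above about 79%, with every replicate also reaching it, limit read from the data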
Target sequence (P55789 whole entry, looked up): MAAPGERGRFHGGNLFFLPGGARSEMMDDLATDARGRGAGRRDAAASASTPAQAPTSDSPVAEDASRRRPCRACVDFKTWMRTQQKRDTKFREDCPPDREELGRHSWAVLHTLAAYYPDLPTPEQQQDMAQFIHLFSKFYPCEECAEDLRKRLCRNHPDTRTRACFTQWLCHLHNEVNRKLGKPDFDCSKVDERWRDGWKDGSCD
HSF1 inh – HSF1 inhibition; NIH3T3-HGL HSE-luciferase, MG132-induced, luminescence 8 h; hits give low values; AID 2098; 0.77% of 300,000 active; activity change, negative = inhibition, % at 7.5 µM (by protocol);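 active = more than half of replicate wells show activity change below -50%, luminescence cut by over half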;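 note: luciferase reports HSF-1 transcriptional activity via heat shock element; 0% = median of DMSO wells and -100% = zero luminescence signal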
AI-2 QS mod – Vibrio harveyi AI-2 quorum sensing modulation | 0.4% of 300,000 active | activity change, % at 7.5 µM | Vibrio harveyi JMH597 AI-2 luminescence/OD600 ratio, 9 h; hits give low values; strain lacks LuxN and CqsS sensors; 0 = neutral-control median; in the data active = activity change below about -75%, passing the limit was not always enough;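 note: luminescence divided by OD600 gain over 9 h not by final OD600 alone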
Active calls of the source: *.

What do the screens show for `COc1ccc(C)cc1NC(=O)C1CCN(S(=O)(=O)c2cccs2)CC1`?
PHOSPHO1 block: 24; HSF-1 act: -4; HCV core dimer: 5; ALR H2O2 inh: -3; HSF1 inh: -4; AI-2 QS mod: 11

How did Cc1ccc(C2C(/C=C3/SC(=S)NC3=O)=C(c3cccs3)Oc3ccccc32)cc1 (stereo not given) do in these assays?
PHOSPHO1 block: 9; HSF-1 act: 2; HCV core dimer: 32; ALR H2O2 inh: 99*; HSF1 inh: 8; AI-2 QS mod: 43

Results for C=CCC(Nc1ccccc1)c1ccc(OC)c(OC)c1 (stereo not given) ?
PHOSPHO1 block: 24; HSF-1 act: -71; HCV core dimer: -4; ALR H2O2 inh: 96*; HSF1 inh: -63*; AI-2 QS mod: 24

How did CCC(=O)N(CCC(c1ccco1)c1ccccc1OC)Cc1cccs1 (stereo not given) do in these assays?
PHOSPHO1 block: 9; HSF-1 act: -82; HCV core dimer: 9; ALR H2O2 inh: 6; HSF1 inh: -75*; AI-2 QS mod: 3

What do the screens show for `O=C(Nc1ccccc1C(=O)Nc1ccc(Br)cn1)c1cccc([N+](=O)[O-])c1`?
PHOSPHO1 block: 24; HSF-1 act: 19; HCV core dimer: -4; ALR H2O2 inh: 7; HSF1 inh: -5

What do the screens show for `Cc1ccc(N2CC(C(=O)Nc3nc4ccc(S(C)(=O)=O)cc4s3)CC2=O)cc1` (stereo not given)?
PHOSPHO1 block: 1; HSF-1 act: -84; HCV core dimer: 12; ALR H2O2 inh: -1; HSF1 inh: -80*; AI-2 QS mod: 35

Results for COc1cccc(NC(=O)CN(C)C(=O)Cn2c(=O)oc3ccccc32)c1 ?
HSF-1 act: 1; HCV core dimer: 1; ALR H2O2 inh: -2; HSF1 inh: -4; AI-2 QS mod: -2

How did O=C(Oc1ccccc1)N1CCN(c2ccc(F)cc2)CC1 do in these assays?
PHOSPHO1 block: 10; HSF-1 act: -15; HCV core dimer: -4; ALR H2O2 inh: 7; HSF1 inh: 3; AI-2 QS mod: 18

Results for COCCN(Cc1ccccc1)C(=S)Nc1ccc(Cl)cc1 ?
PHOSPHO1 block: 2; HSF-1 act: -63; HCV core dimer: 3; ALR H2O2 inh: -2; HSF1 inh: -54*; AI-2 QS mod: 20

How did COc1cccc(OC)c1C1=NC(C)(C)CO1 do in these assays?
PHOSPHO1 block: 18; HSF-1 act: -1; HCV core dimer: 2; ALR H2O2 inh: -3; HSF1 inh: -3; AI-2 QS mod: 2

What do the screens show for `CC1=C(C)CS(=O)N(S(=O)(=O)c2ccc(Cl)cc2)C1` (stereo not given)?
PHOSPHO1 block: -48; HSF-1 act: 8; HCV core dimer: 4; ALR H2O2 inh: 99*; HSF1 inh: 17; AI-2 QS mod: 60

What do the screens show for `Cc1ccccc1/C=C\c1nc2ccccc2c(=O)[nH]1`?
PHOSPHO1 block: 20; HSF-1 act: 122*; HCV core dimer: 5; ALR H2O2 inh: -3; HSF1 inh: 70; AI-2 QS mod: 20

Results for COc1ccccc1N/C(N)=N/c1nc(C(F)(F)F)cc(=O)[nH]1 ?
PHOSPHO1 block: 15; HSF-1 act: 0; HCV core dimer: -6; ALR H2O2 inh: -4; HSF1 inh: -1; AI-2 QS mod: 33

Results for O=c1[nH]c(-c2ccncc2)nc2ccccc12 ?
PHOSPHO1 block: 98*; HSF-1 act: -7; HCV core dimer: -10; ALR H2O2 inh: 14; HSF1 inh: -1; AI-2 QS mod: 22

What do the screens show for `O=C(COc1cccc2cccnc12)N/N=C/c1ccc(O)cc1`?
PHOSPHO1 block: 32; HSF-1 act: -6; HCV core dimer: -5; ALR H2O2 inh: 99*; HSF1 inh: -5; AI-2 QS mod: -3

Results for Cc1ccc(-c2csc(NCCn3c(C)nc4cc(C(F)(F)F)ccc43)n2)cc1 ?
ALR H2O2 inh: -4

Results for COc1ccc2[nH]c3c(Cl)ncnc3c2c1 ?
PHOSPHO1 block: 9; HSF-1 act: -2; HCV core dimer: -4; ALR H2O2 inh: 47; HSF1 inh: -10; AI-2 QS mod: 1

What do the screens show for `N#Cc1c(Cl)nc(N/N=C/c2ccccc2)c(Cl)c1Cl`?
PHOSPHO1 block: 13; HSF-1 act: 63*; HCV core dimer: 8; HSF1 inh: 37; AI-2 QS mod: 1

Results for COc1ccc2c(c1)OC[C@H]1[C@H]2N2C(=O)CN(Cc3ccc(C)cc3)C(=O)[C@@]2(C)[C@H]1c1ccccc1 ?
ALR H2O2 inh: 7

Results for COC(=O)[C@H](CC(C)C)NC(=O)NCc1ccc(Cl)cc1 ?
PHOSPHO1 block: 20; HSF-1 act: -1; HCV core dimer: 0; ALR H2O2 inh: -3; HSF1 inh: 0; AI-2 QS mod: 29

What do the screens show for `NS(=O)(=O)c1ccc(NC(=O)CSC2=NC(=O)C(c3ccccc3)C(=O)N2)cc1` (stereo not given)?
PHOSPHO1 block: -4; HSF-1 act: -2; HCV core dimer: 1; ALR H2O2 inh: 99*; HSF1 inh: -7; AI-2 QS mod: 9

Results for CCCC12CN3CC(C)(CN(C1)C3c1ccc3c(c1)OCO3)C2=O (stereo not given) ?
PHOSPHO1 block: -4; HSF-1 act: 66*; HCV core dimer: -4; ALR H2O2 inh: 1; HSF1 inh: 31; AI-2 QS mod: -22

What do the screens show for `Cc1ccc(-c2nc(=S)c3c(n2CC2CCCO2)CC(C)(C)OC3)cc1` (stereo not given)?
PHOSPHO1 block: 13; HSF-1 act: -1; HCV core dimer: 14; HSF1 inh: -7; AI-2 QS mod: 20

How did O=C(CCNC(=O)c1ccc(Cl)cc1)Nc1ncccc1O do in these assays?
PHOSPHO1 block: 14; HSF-1 act: -89; HCV core dimer: 12; ALR H2O2 inh: -37; HSF1 inh: -87*; AI-2 QS mod: 23

How did Cc1ccsc1C(=O)OCC(=O)Nc1c(C)n(C)n(-c2ccccc2)c1=O do in these assays?
PHOSPHO1 block: -5; HSF-1 act: 2; HCV core dimer: -7; ALR H2O2 inh: 9; HSF1 inh: -7; AI-2 QS mod: 23

How did Cc1cccc(NC(=O)C2CC2c2ccccc2)c1C (stereo not given) do in these assays?
PHOSPHO1 block: -2; HSF-1 act: 9; HCV core dimer: -3; ALR H2O2 inh: -9; HSF1 inh: 0; AI-2 QS mod: 15

Results for CCCc1cc(=O)[nH]c(Nc2ccc(O)cc2)n1 ?
PHOSPHO1 block: 17; HSF-1 act: -7; HCV core dimer: -4; ALR H2O2 inh: 99*; HSF1 inh: -12; AI-2 QS mod: -3

How did Cc1cc(Cl)cc(Cl)c1OCC(=O)NCc1ccco1 do in these assays?
PHOSPHO1 block: 10; HSF-1 act: 19; HCV core dimer: 41; ALR H2O2 inh: 91*; HSF1 inh: 8; AI-2 QS mod: 22
